Results from ChEMBL document CHEMBL1124806, “Synthesis of quaternary amine ether lipids and evaluation of neoplastic cell growth inhibitory properties” (J Med Chem, 1990).
pIC50: −log10 of the molar value.

Assays:
HL-60 [1] = assay: Inhibition of neoplastic cell proliferation in the HL-60 human promyelocytic leukemia cells; assay type: functional; settings: read-out: ID50 (the source's name)
Method in brief: (§1)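 HL-60 cells are kept in RPMI 1640 with 10% FBS and 2 mM glutamine under 5% CO2. They are seeded at 5 × 10^5 cells/mL with a range of lipid concentrations, diluted into medium from 1 mg/mL ethanol stocks. After 48 h, viable cells are counted by hemocytometer with trypan blue. ID50 values are averaged, and SD is taken from the averaged ID50s.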

HL-60 [2] = assay: Inhibition of neoplastic cell proliferation with the HL-60 human promyelocytic leukemia cells; assay type: functional; settings: read-out: ID50 (the source's name); method in brief: as §1
Protein kinase C (PKC) = assay: Inhibition of Protein Kinase C (PKC) isolated from HL-60 human promyelocytic leukemia cells; assay type: cell-free
Method in brief: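 Partially purified PKC from HL-60 cells, pH 7.5, in 25 mM Tris, 10 mM MgCl2, 0.1 mM CaCl2, 40 μg/mL histone, 20 μg/mL phosphatidylserine, 2.5 μM OAG, and 10 μM ATP with [γ-32P]ATP. Analogue in ethanol is added before the enzyme starts the reaction, with a 0.1% ethanol control. The reaction runs 20 min at 30 °C and is stopped with BSA and ice-cold 25% TCA. Filter-bound 32P-histone is counted; duplicates.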

Row | Structure (SMILES) | pIC50 (HL-60 [1]) | pIC50 (HL-60 [2]) | IC50 (Protein kinase C (PKC)) [µM]
1 | CCCCCCCCCCCCCCCCSCC(C[N+](C)(C)CCO)OC (stereo unspecified) |  | 5.33 | 
2 | CCCCCCCCCCCCCCCCCCSCC(C[N+](C)(C)CCCO)OC.[I-] (stereo unspecified) | 5.47 |  | 5
3 | CCCCCCCCCCCCCCCCSCC(C[N+](C)(C)C)OC.[Br-] (stereo unspecified) | 5.66 |  | 25
4 | CCCCCCCCCCCCCCCCSCC(C[N+](C)(C)CCO)OCC (stereo unspecified) |  | 5.43 | 
5 | CCCCCCCCCCCCCCCCCC1OCC(COCCCC[N+](C)(C)C)O1 (stereo unspecified) | 5.55 |  | 
6 | CCCCCCCCCCCCCCCCCC1OCC(C[N+](C)(C)CCCO)O1.[Br-] (stereo unspecified) | 5.19 |  | 13
7 | CCCCCCCCCCCCCCCCOCC(C[N+]1(C)CCC(O)CC1)OCC (stereo unspecified) | 5.57 |  | 
8 | CCCCCCCCCCCCCCCCSCC(C[N+](C)(C)CCCO)OCC (stereo unspecified) |  | 5.53 | 
9 | CCCCCCCCCCCCCCCCOCC(COCCCC[N+](C)(C)C)OCC.[Br-] (stereo unspecified) | 5.73 |  | > 40
10 | CCCCCCCCCCCCCCCCOCC(COCCCC[N+](C)(C)C)OC.[Br-] (stereo unspecified) | 5.64 |  | > 40
11 | CCCCCCCCCCCCCCCCOCC(COCCCCCCCCCC[N+](C)(C)C)OC (stereo unspecified) | 5.42 |  | 
12 | CC1(C)OCC(C[N+](C)(C)CCO)O1 (stereo unspecified) | < 5.00 |  | 
13 | CCCCCCCCCCCCCCCCCCOCC(COP(=O)([O-])OCC[N+](C)(C)C)OC (stereo unspecified) [EDELFOSINE] | 5.70 |  | 12

The next lines start with the values.

Row | pIC50 (HL-60 [1]) | pIC50 (HL-60 [2]) | IC50 (Protein kinase C (PKC)) [µM] | Structure (SMILES)
14 | 6.00 |  |  | CCCCCCCCCCCCCCCCOCC(C[n+]1ccccc1)OCC (stereo unspecified)
15 | 5.80 |  | > 40 | CCCCCCCCCCCCCCCCOCC(C[N+](C)(C)C)OC.[Br-] (stereo unspecified)
16 | 5.73 |  | 31 | CCCCCCCCCCCCCCCCOCC(COCC[N+](C)(C)C)OC.[Br-] (stereo unspecified)
17 | 5.81 |  |  | CCCCCCCCCCCCCCCCOCCCOCCCC[N+](C)(C)C
18 | 5.79 |  | > 40 | CCCCCCCCCCCCCCCCOCCC[N+](C)(C)C.[Br-]
19 | 5.90 |  |  | CCCCCCCCCCCCCCCCCCOCC(COCCCC[N+](C)(C)C)OCC (stereo unspecified)
20 | 6.17 |  |  | CCCCCCCCCCCCCCCCOCC(C[N+](CC)(CC)CC)OCC (stereo unspecified)
21 | 6.09 |  | > 40 | CCCCCCCCCCCCCCCCOCCC[n+]1ccccc1.[Br-]
22 | 5.74 |  |  | CCCCCCCCCCCCCCCCSCC(COCCCC[N+](C)(C)C)OCC (stereo unspecified)
23 | 5.76 |  | > 40 | CCCCCCCCCCCCCCCCOCC(COCCCCCC[N+](C)(C)C)OC.[Br-] (stereo unspecified)
24 | 5.92 |  |  | CCCCCCCCCCCCCCCCOCC(COCCC[N+](C)(C)C)OC (stereo unspecified)
25 | 6.11 |  |  | CCCCCCCCCCCCCCCCOCC(COCCCC[n+]1ccccc1)OCC (stereo unspecified)
